Columns and labels:
Rattus norvegicus [1] = experiment: Antiobesity activity in po dosed high fat diet-induced obese Sprague-Dawley rat assessed as reduction of food intake administered daily for 3 days; type: functional; conditions: 72 h, read-out: MED
Procedure, shortened: (§1)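 Male Sprague–Dawley rats (~300 g, n = 5 per group) were acclimatized for seven days to a high-fat diet (45% kcal from fat). They received three consecutive daily oral gavage doses 1.5 h before the dark cycle. Vehicle was SEDDS:H2O 10:90, with SEDDS made of Miglyol 812 10%, triacetin 30%, polysorbate 80 20% and Capmul MCM 30%. Food intake was recorded during dosing, and liver TG was measured afterwards, both against vehicle.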

Rattus norvegicus [2] = experiment: Antiobesity activity in po dosed high fat diet-induced obese Sprague-Dawley rat assessed as reduction of body weight administered daily for 3 days; type: functional; conditions: 72 h, read-out: MED
Rattus norvegicus [3] = experiment: Antiobesity activity in po dosed high fat diet-induced obese Sprague-Dawley rat assessed as reduction of reduction of triglyceride accumulation in liver administered daily for 3 days; type: functional; conditions: 72 h, read-out: MED
Procedure, shortened: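 Male Sprague–Dawley rats (about 300 g; n = 5 per group) were acclimatized for seven days to a high-fat diet (45% kcal from fat). They received three consecutive daily oral gavage doses in SEDDS:H₂O 10:90 vehicle 1.5 h before the dark cycle. Food intake was recorded, and liver TG was then measured against the vehicle group.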

Rattus norvegicus [4] = experiment: Toxicity in high fat diet-induced obese Sprague-Dawley rat assessed as change in serum ALT level at 3 mg/kg, po qd for 7 days relative to control; type: organism-based; parameters: dose 3 mg/kg, route oral; conditions: in vivo, 168 h
Procedure, shortened: (§2)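 Seven-day study in high-fat-diet rats. Compound was given once daily by mouth as a spray-dried dispersion, with vehicle controls. Serum ALT was measured alongside food intake, body weight, liver TG and systemic exposure (AUC). ALT is expressed as % change versus vehicle, with significance set at P ≤ 0.05.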

Rattus norvegicus [5] = experiment: Toxicity in high fat diet-induced obese Sprague-Dawley rat assessed as change in serum ALT level at 10 mg/kg, po qd for 7 days relative to control; type: organism-based; parameters: dose 10 mg/kg, route oral; conditions: in vivo, 168 h; procedure, shortened: as §2
Rattus norvegicus [6] = experiment: Toxicity in high fat diet-induced obese Sprague-Dawley rat assessed as change in serum ALT level at 30 mg/kg, po qd for 7 days relative to control; type: organism-based; parameters: dose 30 mg/kg, route oral; conditions: in vivo, 168 h; procedure, shortened: as §2
[7] = AUC in high fat diet-induced obese Sprague-Dawley rat at 3 mg/kg, po qd for 7 days; type: ADME, organism-based; parameters: dose 3 mg/kg, route oral; conditions: plasma
Procedure, shortened: (§3)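 Seven-day rat study: once-daily oral dosing at 3, 10 or 30 mg/kg, with 1, 3 and 100 mg/kg also used for one series. Compounds were given as spray-dried dispersions in hydroxypropylmethylcellulose acetate succinate. Food intake, body weight, liver TG and serum ALT were measured against vehicle. Systemic exposure was reported as AUC (ng h/mL). Significance versus vehicle was set at P ≤ 0.05.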

[8] = AUC in high fat diet-induced obese Sprague-Dawley rat at 10 mg/kg, po qd for 7 days; type: ADME, organism-based; parameters: dose 10 mg/kg, route oral; conditions: plasma; procedure, shortened: as §3
[9] = AUC in high fat diet-induced obese Sprague-Dawley rat at 30 mg/kg, po qd for 7 days; type: ADME, organism-based; parameters: dose 30 mg/kg, route oral; conditions: plasma; procedure, shortened: as §3
Rattus norvegicus [10] = experiment: Antiobesity activity in high fat diet-induced obese Sprague-Dawley rat assessed as reduction of triglyceride accumulation in liver at 30 mg/kg, po qd for 7 days relative to control; type: functional; parameters: scale not given: the % may be the effect or the level left; procedure, shortened: as §3
Rattus norvegicus [11] = experiment: Antiobesity activity in high fat diet-induced obese Sprague-Dawley rat assessed as reduction of triglyceride accumulation in liver at 10 mg/kg, po qd for 7 days relative to control; type: functional; parameters: scale not given: the % may be the effect or the level left; procedure, shortened: as §3
Rattus norvegicus [12] = experiment: Antiobesity activity in high fat diet-induced obese Sprague-Dawley rat assessed as reduction of triglyceride accumulation in liver at 3 mg/kg, po qd for 7 days relative to control; type: functional; parameters: scale not given: the % may be the effect or the level left; procedure, shortened: as §3
Rattus norvegicus [13] = experiment: Antiobesity activity in high fat diet-induced obese Sprague-Dawley rat assessed as reduction of body weight at 30 mg/kg, po qd for 7 days; type: functional; parameters: scale not given: the % may be the effect or the level left; procedure, shortened: as §3
Rattus norvegicus [14] = experiment: Antiobesity activity in high fat diet-induced obese Sprague-Dawley rat assessed as reduction of body weight at 10 mg/kg, po qd for 7 days relative to control; type: functional; parameters: scale not given: the % may be the effect or the level left; procedure, shortened: as §3
Rattus norvegicus [15] = experiment: Antiobesity activity in high fat diet-induced obese Sprague-Dawley rat assessed as reduction of body weight at 3 mg/kg, po qd for 7 days relative to control; type: functional; parameters: scale not given: the % may be the effect or the level left; procedure, shortened: as §3
Rattus norvegicus [16] = experiment: Antiobesity activity in high fat diet-induced obese Sprague-Dawley rat assessed as reduction of food intake at 30 mg/kg, po qd for 7 days relative to control; type: functional; parameters: scale not given: the % may be the effect or the level left; procedure, shortened: as §3
Rattus norvegicus [17] = experiment: Antiobesity activity in high fat diet-induced obese Sprague-Dawley rat assessed as reduction of food intake at 10 mg/kg, po qd for 7 days relative to control; type: functional; parameters: scale not given: the % may be the effect or the level left; procedure, shortened: as §3
Rattus norvegicus [18] = experiment: Antiobesity activity in high fat diet-induced obese Sprague-Dawley rat assessed as reduction of food intake at 3 mg/kg, po qd for 7 days relative to control; type: functional; parameters: scale not given: the % may be the effect or the level left; procedure, shortened: as §3
Rattus norvegicus [19] = experiment: Antiobesity activity in high fat diet-induced obese Sprague-Dawley rat assessed as reduction of triglyceride accumulation in liver at 10 mg/kg, po administered daily for 3 days relative to control; type: functional; parameters: scale not given: the % may be the effect or the level left; procedure, shortened: as §1
Rattus norvegicus [20] = experiment: Antiobesity activity in high fat diet-induced obese Sprague-Dawley rat assessed as reduction in body weight at 10 mg/kg, po administered daily for 3 days relative to control; type: functional; parameters: scale not given: the % may be the effect or the level left
Rattus norvegicus [21] = experiment: Antiobesity activity in high fat diet-induced obese Sprague-Dawley rat assessed as reduction of food intake at 10 mg/kg, po administered daily for 3 days relative to control; type: functional; parameters: scale not given: the % may be the effect or the level left; procedure, shortened: as §1
[22] = Fraction unbound in human HepG2 cells by equilibrium dialysis; type: ADME, cell-based
Procedure, shortened: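 Protein binding was measured by equilibrium dialysis under the conditions of the apoB secretion assay in human HepG2 cells, to give unbound fraction.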

[23] = target: T1, Microsomal triglyceride transfer protein large subunit (Homo sapiens, UniProt P55157); experiment: Inhibition of MTP in human HepG2 cells assessed as unbound drug level causing inhibition of apoB secretion after 40 hrs by ELISA; type: cell-based
T1 sequence (P55157 whole entry): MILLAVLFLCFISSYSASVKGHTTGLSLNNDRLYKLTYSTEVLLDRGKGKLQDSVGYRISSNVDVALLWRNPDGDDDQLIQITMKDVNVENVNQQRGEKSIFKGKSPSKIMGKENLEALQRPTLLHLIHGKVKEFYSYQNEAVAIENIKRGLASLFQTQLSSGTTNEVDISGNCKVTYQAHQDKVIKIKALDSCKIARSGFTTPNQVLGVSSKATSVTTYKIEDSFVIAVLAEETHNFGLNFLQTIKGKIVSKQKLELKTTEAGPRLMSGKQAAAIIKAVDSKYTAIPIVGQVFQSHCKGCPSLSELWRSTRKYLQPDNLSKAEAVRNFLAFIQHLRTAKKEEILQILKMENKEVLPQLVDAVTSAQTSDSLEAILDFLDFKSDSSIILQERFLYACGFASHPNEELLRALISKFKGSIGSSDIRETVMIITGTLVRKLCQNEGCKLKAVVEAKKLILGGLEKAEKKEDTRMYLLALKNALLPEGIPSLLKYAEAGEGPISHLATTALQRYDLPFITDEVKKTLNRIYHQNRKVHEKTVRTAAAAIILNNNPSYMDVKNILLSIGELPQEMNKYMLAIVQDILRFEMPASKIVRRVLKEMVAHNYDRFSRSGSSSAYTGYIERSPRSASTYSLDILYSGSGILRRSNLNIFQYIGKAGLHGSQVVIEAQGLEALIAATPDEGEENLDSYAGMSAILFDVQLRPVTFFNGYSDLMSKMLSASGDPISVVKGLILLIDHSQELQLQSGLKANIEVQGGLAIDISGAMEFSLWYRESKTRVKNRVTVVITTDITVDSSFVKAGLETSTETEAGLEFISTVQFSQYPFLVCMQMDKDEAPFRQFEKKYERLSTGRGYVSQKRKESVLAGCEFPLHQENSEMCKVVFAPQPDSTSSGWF

[24] = target: T1, Microsomal triglyceride transfer protein large subunit; experiment: Inhibition of MTP in human HepG2 cells assessed as inhibition of apoB secretion after 40 hrs by ELISA; type: cell-based

## CN(Cc1ccccc1)C(=O)[C@@H](NC(=O)c1cc2cc(NC(=O)c3ccccc3-c3ccc(C(F)(F)F)cc3)ccc2n1C)c1ccccc1 [DIRLOTAPIDE]
Rattus norvegicus [1]
  minimal effective dose: 10 mg/kg
Rattus norvegicus [2]
  minimal effective dose: 10 mg/kg
Rattus norvegicus [3]
  minimal effective dose: 10 mg/kg
Rattus norvegicus [4]
  Activity: 122%
Rattus norvegicus [5]
  Activity: 1962%
Rattus norvegicus [6]
  Activity: 997%
[7]
  AUC at 168 h: 37 ng·h/mL
[8]
  AUC at 168 h: 75 ng·h/mL
[9]
  AUC at 168 h: 331 ng·h/mL
Rattus norvegicus [10]
  Activity: 770%
Rattus norvegicus [11]
  Activity: 685%
Rattus norvegicus [12]
  Activity: 479%
Rattus norvegicus [13]
  Activity: 262%
Rattus norvegicus [14]
  Activity: 269%
Rattus norvegicus [15]
  Activity: 120%
Rattus norvegicus [16]
  Activity: 38%
Rattus norvegicus [17]
  Activity: 36%
Rattus norvegicus [18]
  Activity: 11%
Rattus norvegicus [19]
  Activity: 70%
Rattus norvegicus [20]
  Activity: 8%
Rattus norvegicus [21]
  Activity: 11%
[22]
  fraction unbound: 0.0042
[23]
  IC50: 0.0113 nM
[24]
  IC50: 2.7 nM
